Screening results deposited in PubChem by several laboratories.
DAGLB inh = diacylglycerol lipase beta (human) inhibition | HEK293T DAGLB membrane lysate, EnzChek fluorogenic substrate | AID 504411 | inhibition, % at 5.17 µM | actives 0.059% (n = 340,000) | Q8NCG7; in the data active = inhibition above about 34%;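 note: 0% = enzyme with vehicle and 100% = wells lacking enzyme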
CTSL1 counter = counter-screen for PFM18AAP inhibitors: inhibitors of F. hepatica cathepsin L1. recombinant F. hepatica cathepsin L1, Z-Leu-Arg-MCA fluorescence. actives 0.49% (n = 300,000). inhibition, % at 5.96 µM. AID 1906;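 active = inhibition above the mean of all tested compounds plus 3 SD, set per screening campaign, cut at about 17% in these data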;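 note: 0% = plate median of test compound wells and 100% = 1 µM Z-Phe-Ala-diazomethylketone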
UCH37 inh = inhibitors of human deubiquitinating enzyme UCH37; actives 0.33% (n = 330,000); inhibition, % (concentration not given with the values); purified proteasome/UCH37, Ub-AMC cleavage fluorescence;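 active = mean inhibition over replicate wells above about 20%, limit read from the data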;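 note: 0% = compound-free wells with enzyme and 100% = wells lacking proteasome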
Target sequence (Q9Y5K5 whole entry, looked up): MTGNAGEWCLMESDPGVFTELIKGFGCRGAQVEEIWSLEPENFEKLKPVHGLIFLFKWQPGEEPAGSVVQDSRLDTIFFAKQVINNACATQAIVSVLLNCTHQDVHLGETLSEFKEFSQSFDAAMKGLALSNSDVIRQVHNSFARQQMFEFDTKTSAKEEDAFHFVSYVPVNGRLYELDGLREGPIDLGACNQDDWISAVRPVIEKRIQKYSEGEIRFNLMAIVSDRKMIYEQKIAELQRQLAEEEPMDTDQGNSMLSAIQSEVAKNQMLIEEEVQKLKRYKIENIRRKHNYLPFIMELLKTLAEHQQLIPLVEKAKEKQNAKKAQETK
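Material: Human UCH37 enzyme supplied as purified proteasome complex | Schedule: 30 min preincubation with enzyme, 25 min cleavage at room temperature | Detection: AMC fluorescence 355/460 nm | Measure: % inhibition of Ub-AMC cleavage fluorescence | Controls: Wells without proteasome as full block, compound-free enzyme plus substrate as uninhibited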
CendR NRP1 mod = modulators of CendR peptide binding to human neuropilin-1; O14786; FAM-RPARPAR peptide binding to NRP-1, fluorescence polarization; inhibition, % at 25 µM; actives 0.85% (n = 360,000); AID 602438;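 active = inhibition or corrected inhibition above about 18%, plus a signal ratio from 0.5 to 1.5, limit read from the data, passing the limit was not always enough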
MT1-MMP act inh = blocks activation of human MT1-MMP. P50281. HT1080 RFP-PRO-GFP cells, GFP/RFP ratio fluorescence, overnight; percent of plate control window, DMSO zero. GFP/RFP ratio change, % at 20 µM. actives 0.061% (n = 360,000);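 active = GFP/RFP ratio change of at least 30% with cell ATP level not reduced by more than half and red fluorescence within 50% of control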
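system = RFP-PRO-GFP reporter HT1080 cells | dosing = 20 µM single dose, 1% DMSO | timing = overnight cell settling, then overnight compound exposure, 37 °C, 5% CO2 | read-out basis = GFP/RFP fluorescence ratio | controls = DMSO and RFP-L50D-GFP cell wells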
Starred values were filed as active, the others as inactive; i = inactive; x = no result given. This is a sample that favours compounds with a hit; in the whole collection about 1.5% have one here.

SMILES | DAGLB inh | CTSL1 counter | UCH37 inh | CendR NRP1 mod | MT1-MMP act inh
O=C(Cn1ccc(NC(=O)OCc2ccccc2)nc1=O)NCc1ccc2[nH]ccc2c1 | 2 | x | -1 | 24* | 7
Cc1cccc(/C=N/c2sc3c(c2C(=O)OC(C)(C)C)CCN(C)C3)c1O | 2 | -13 | x | 31* | -5
O=C(Cc1ccccc1)NCC(=O)NN=Cc1ccc(C(=O)O)cc1 | x | x | 5 | x | x
CCOc1ccc(/C=N/Nc2ccc(C(F)(F)F)cc2[N+](=O)[O-])cc1O | 32 | 1 | x | -6 | 11
Clc1ccc(Oc2nc3ccccc3n3cccc23)cc1 | -11 | 26* | -2 | 8 | 3
CC(=NNC(=O)c1ccc(-c2ccccc2)cc1)c1cc(O)cc(O)c1 | x | x | -1 | x | x
CCC(C)[C@H](NC(=O)Nc1ccccc1F)C(=O)OC (stereo partly drawn) | 2 | -2 | 0 | 22* | 1
CC(C)COC(=O)c1ccc2c(c1O)C(=O)c1ccccc1C2=O | -3 | 24* | 3 | 16 | -6
CC(=O)Nc1ccc(C(C)=NNC(=O)c2ccccc2Cl)cc1 | x | x | 5 | x | x
O=C(NN=Cc1cccs1)c1n[nH]c2c1CCC2 | x | x | 7 | x | x
Cc1scc(C(=O)NN=Cc2ccco2)c1C | x | x | 9 | x | x
CC(C)(C)OC(=O)NCCc1n[nH]c(=S)o1 | x | -1 | 4 | 27* | 2
O=C(CC=NOCc1ccccc1F)c1cnc(-c2ccc(Cl)cc2)s1 | x | x | -2 | x | x
CCCCC1=CC2=CC(=O)C(C)(OC(=O)CC)C(=O)C2=CN1c1cccc(C#N)c1 (stereo not drawn) | 3 | 12 | -1 | 6 | -11
CCC(=O)c1cn(CC(=O)Nc2ccccc2)c2ccccc12 | -6 | 2 | 2 | 34* | -1
CC(C)(C)c1csc(NN=Cc2ccc(O)cc2)n1 | x | x | -4 | x | x
Cc1ccc(OCC(=NO)C(C)(C)C)c([N+](=O)[O-])c1 | x | x | 6 | x | x
CC(=O)Nc1ccc(CNc2nc(NC(C)C)nc3ccsc23)cc1 | x | x | x | 28* | 1
O=C(c1ccco1)N1CCN(C23CC4CC(CC(C4)C2)C3)CC1 | 1 | 2 | 1 | 11 | 0
CCC(=O)NC(=S)Nc1ccc(S(=O)(=O)NC(C)=O)cc1 | -1 | -2 | 3 | 25* | 0
O=S1(=O)CCOC[C@H](Cc2ccccc2)N1Cc1ccc(Cl)cc1 | -3 | 7 | 3 | 29* | -6
O=[N+]([O-])c1ccccc1C=NN1CCN(Cc2ccccc2Cl)CC1 | x | x | 1 | x | x
COC(=O)C[C@H]1c2cc(F)ccc2S(=O)(=O)N1C(C)C | -2 | -4 | 4 | 26* | 1
COc1ccccc1/C=N/NC(=O)c1ccc(CN2C(=O)c3cccc4cccc2c34)cc1 | -2 | 18* | x | 13 | -12
COc1ccc(/C=C2/SC(=S)N(Cc3ccccc3)C2=O)cc1O | -3 | x | 3 | -16 | 7
SMILES | DAGLB inh | CTSL1 counter | UCH37 inh | CendR NRP1 mod | MT1-MMP act inh
OC(CN1CCN(Cc2ccc3c(c2)OCO3)CC1)c1c[nH]c2ccccc12 (stereo not drawn) | 1 | x | x | -3 | 7
Cn1cccc1C=NNC(=O)c1cccc(OC(F)(F)C(F)F)c1 | x | x | 5 | x | x
COc1ccc(N(CC(=O)NN=Cc2ccc(OC)cc2OC)S(=O)(=O)c2ccccc2)cc1 | x | x | 2 | x | x
CC(C)(C)C(=O)ON=C1CCS(=O)(=O)c2sccc21 | x | x | 5 | x | x
CCOC(=O)N1CCN(C(=O)C(CC(C)C)NS(=O)(=O)c2ccc(C)cc2)CC1 (stereo not drawn) | -2 | x | 3 | 22* | 4
CCOC(=O)CC(C)=NNc1ccc([N+](=O)[O-])cc1[N+](=O)[O-] | x | x | 8 | x | x
Cc1ccccc1CN1[C@@H](Cc2ccccc2)COCCS1(=O)=O | -10 | 3 | 4 | 26* | -2
O=C1N/C(=N/O)S/C1=C/c1cccc([N+](=O)[O-])c1 | 0 | -1 | 5 | 4 | 2
NC(=S)NN=Cc1ccc(-c2ccc(Cl)c(Cl)c2)o1 | x | x | -3 | x | x
Cc1cc(S(=O)(=O)NC2CCCCC2)ccc1OCC(=O)N1CCOCC1 | 5 | 1 | 6 | 27* | -3
CC(OC(=O)C1CCN(S(=O)(=O)c2ccccc2)CC1)C(=O)Nc1ncc(Cl)cc1Cl (stereo not drawn) | 0 | 2 | 0 | -2 | 1
CCOC(=O)/C(=C/c1ccc(OC(=O)c2ccccc2)cc1)C(C)=O | 0 | -1 | 4 | 5 | 6
Cc1ccc(OCC(O)CNC2CCCC2)c(C)c1 (stereo not drawn) | -1 | x | 2 | 0 | 7
COCc1nnc(NC(=O)C(C)C)s1 | 1 | 2 | 4 | 26* | 6
CC(C)Nc1nc(C#N)nc(NC(C)C)n1 | -5 | 57* | 2 | -3 | 3
COc1ccccc1CNC(=O)c1cc(-c2ccccc2)nn1Cc1cc(C)no1 | -3 | -1 | 4 | 27* | 4
Cc1noc(C)c1NC(=O)N(C)C[C@H]1Oc2c(NC(=O)NC(C)C)cccc2C(=O)N([C@H](C)CO)C[C@@H]1C | 1 | x | -4 | 25* | 2
Oc1c(N=Nc2ccccn2)ccc2ccccc12 | 40* | 3 | 6 | -14 | 77
COc1cc(C=NNc2ccccc2[N+](=O)[O-])cc(OC)c1O | x | x | 6 | x | x
Cc1ccc(/C=C2/SC(=O)NC2=S)o1 | 1 | x | 17 | 53* | -20
COc1ccc(/C=C/C(=O)O)cc1S(=O)(=O)Nc1ccc2c(c1)OCO2 | 1 | -1 | 1 | 26* | 0
CCOc1ccc(Br)cc1S(=O)(=O)Nc1ccc(Cl)c(S(=O)(=O)N(C)C)c1 | 2 | 6 | 6 | -3 | 3
Clc1ccc(N/N=C/c2cccnc2)cc1 | 3 | 17* | x | -9 | 0
Cc1ccc(S(=O)(=O)N2CCN(C(=O)Cc3ccccc3)CC2)cc1C | -1 | x | -2 | 23* | 2
Cc1ccc(N2C(=O)NC(NS(=O)(=O)c3ccccc3)(C(F)(F)F)C2=O)cc1 (stereo not drawn) | -2 | 8 | 1 | 26* | -3
SMILES | DAGLB inh | CTSL1 counter | UCH37 inh | CendR NRP1 mod | MT1-MMP act inh
C#Cc1ccc([C@@H]2C=C(C(=O)NC3CC3)O[C@H](OCC)[C@H]2CCCO)cc1 | -2 | 0 | -1 | 18 | 0
O=C1N/C(=N/N=Cc2ccccc2O)SC1Cc1ccc(F)cc1 (stereo not drawn) | x | x | -8 | x | x
Cc1ccc([N+](=O)[O-])c(C(=O)NN=Cc2cccs2)c1 | x | x | 8 | x | x
NC(=O)CC(NC(=O)OCc1ccccc1)C(=O)O (stereo not drawn) | 1 | -1 | 2 | 31* | 0
CCCN=C1N/C(=C\c2ccco2)C(=O)N1c1ccccc1 | 1 | 9 | 0 | 43* | -6
N=C1CCC(=N)c2c1c(O)c1ccccc1c2O | 14 | 19* | x | 27* | 48
O=C(NN=Cc1cccnc1)c1ccc([N+](=O)[O-])cc1Cl | x | x | 3 | x | x
COc1ccc(/C=C2\SC(=S)N(CCC(=O)NC3CCCC3)C2=O)cc1OC | 1 | 4 | 8 | 22* | 0
